Data: ChEMBL document CHEMBL3797057, “Synthesis and bioevaluation of substituted chalcones, coumaranones and other flavonoids as anti-HIV agents” (Bioorg Med Chem, 2016)
The source made the active and inactive calls. The rule behind the calls is not given here.

Columns and labels:
[1] = Cytotoxicity against human TZM-bl cells assessed as inhibition of cell viability at 10 uM by CytoTox Glo assay relative to control; format: cell-based; details: for cytotoxicity at 10 µM: TZM-bl cells, read-out: INH; for inhibition (INH): tzm, 10 µM
Outline: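 Replicate dishes of treated TZM-bl cells (50-60% confluent, compound at 10 µM in D10, triplicate) assayed with CytoTox Glo for dead and total cell numbers. Result is % difference in live-cell luminescence versus matched DMSO vehicle control.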

[2] = system: Human immunodeficiency virus 1; assay: Antiviral activity against HIV1 infected in human TZM-bl cells assessed as inhibition of viral infection at 10 uM preincubated with cells for 5 mins followed by viral infection measured after 24 hrs by Bright Glo luciferase reporter gene assay relative to control; format: functional; details: for inhibition at 10 µM: Human immunodeficiency virus 1, TZM-bl
Outline: (§1)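 TZM-bl cells at 50-60% confluence, in D10 medium, were pre-treated in triplicate with 10 µM compound or DMSO vehicle, for 5 min or 3 h. Virus was then added at 60 TCID50/0.1mL (MOI=0.01). After 24 h the cells were lysed for luciferase, read over 5 s/well. Result is % reduction in relative light units versus the virus+DMSO control.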

[3] = Cytotoxicity against human PM1 cells assessed as inhibition of cell viability at 10 uM by trypan blue dye exclusion method relative to control; format: cell-based; details: read-out: INH
Outline: (§2)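 PM1 cells (1.5 × 10^5/0.1 mL) kept in R20 with compound or matched DMSO vehicle over the 5-day BaL propagation assay (10 min pre-treatment, 2 h infection, wash, re-treatment). Viability monitored by trypan blue dye exclusion.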

[4] = system: Human immunodeficiency virus 1; assay: Antiviral activity against HIV1 BAL infected in human PM1 cells assessed as inhibition of viral propagation at 5 uM preincubated with cells for 10 mins followed by viral infection measured after 2 hrs by p24 ELISA relative to control; format: functional; details: for inhibition at 5 µM: Human immunodeficiency virus 1, BAL
Outline: (§3)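 PM1 cells (1.5 × 10^5/0.1 mL) in R20 (RPMI 1640, 20% FBS, 10mM HEPES) given compound or matched DMSO 10 min, then infected with HIV-1 BaL at 150 TCID50/0.1 mL (MOI=0.001) for 2 h. Cells washed, resuspended in fresh R20 with compound or vehicle. Supernatants taken day 3; culture continued to day 5, supernatant assayed for HIV p24 by ELISA.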

[5] = Cytotoxicity against human PM1 cells assessed as inhibition of cell viability at 5 uM by trypan blue dye exclusion method relative to control; format: cell-based; details: for cytotoxicity at 5 µM: PM1 cells, read-out: INH; for inhibition (INH): pm1, 5 µM; outline: as §2
[6] = Cytotoxicity against human TZM-bl cells assessed as decrease in cell metabolic activity up to 10 uM by MTT reduction assay; format: ADME, cell-based
Outline: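 Confluent TZM-bl cells exposed to compound up to 10 µM or matched vehicle; cell metabolic activity monitored by MTT reduction assay. Mean ± SEM, n=3.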

[7] = Cytotoxicity against human TZM-bl cells assessed as decrease in cell viability at IC50 by CytoTox Glo assay relative to control; format: cell-based
[8] = system: Human immunodeficiency virus 1; assay: Antiviral activity against HIV1 93UG067 clinical isolate infected in human TZM-bl cells assessed as inhibition of viral infection; format: functional, organism-based
Outline: (§4)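 TZM-bl cells seeded at 6 × 10^4 cells/ml (6000 cells/well), left overnight, then at 50-60% confluence treated in triplicate with compound in D10 or DMSO vehicle. After 5 min, HIV-1 added at 60 TCID50/0.1mL (MOI=0.01). After 24 h at 37°C/5% CO2, cells lysed for Bright Glo luciferase. Inhibition is % reduction in RLU versus virus+DMSO control, with no-virus wells as baseline.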

[9] = system: Human immunodeficiency virus 1; assay: Antiviral activity against HIV1 92UG029 clinical isolate infected in human TZM-bl cells assessed as inhibition of viral infection; format: functional, organism-based; outline: as §4
[10] = system: Human immunodeficiency virus 1; assay: Antiviral activity against HIV1 BAL infected in human TZM-bl cells assessed as inhibition of viral infection; format: functional, organism-based; details: for IC50: Human immunodeficiency virus 1, BAL; outline: as §4
[11] = system: Human immunodeficiency virus 1; assay: Antiviral activity against HIV1 BAL infected in human PM1 cells assessed as inhibition of viral propagation at 10 uM preincubated with cells for 10 mins followed by viral infection measured after 2 hrs by p24 ELISA relative to control; format: functional; details: for inhibition at 10 µM: Human immunodeficiency virus 1, BAL; outline: as §3
[12] = system: Human immunodeficiency virus 1; assay: Antiviral activity against HIV1 infected in human TZM-bl cells assessed as inhibition of viral infection at 10 uM preincubated with cells for 3 hrs followed by viral infection measured after 24 hrs by Bright Glo luciferase reporter gene assay relative to control; format: functional; details: Human immunodeficiency virus 1, TZM-bl; outline: as §1
[13] = system: Human immunodeficiency virus 1; assay: Antiviral activity against HIV1 93UG070 clinical isolate infected in human TZM-bl cells assessed as inhibition of viral infection; format: functional, organism-based; outline: as §4
CHO = assay: Cytotoxicity against CHO cells assessed as decrease in cell proliferation after 48 hrs by MTS assay; format: cell-based, Cricetulus griseus
Outline: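 CHO cells plated at 10,000 cells/mL, in triplicate, incubated overnight. Compound then added from DMSO stock, final DMSO <1%. After 48 h at 37°C in 5% CO2, MTS reagent was added for 4 h and absorbance read at 490 nm. IC50 taken from the plot of relative A490 versus concentration.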

[14] = Cytotoxicity against human PM1 cells assessed as cell viability at 10 uM by trypan blue dye exclusion method relative to control; format: cell-based; details: read-out: Activity; outline: as §2

## COc1ccc(Cl)cc1/C=C/C(=O)c1ccccc1O
[1]
  cytotoxicity at 10 µM: 99.5%

## CCOc1ccc(Cl)cc1/C=C1\Oc2cccc(OCc3ccccc3)c2C1=O
[1]
  inhibition (INH): Not Active
[2]
  inhibition at 10 µM: 15.7%

## COc1cc(Br)cc(/C=C/C(=O)c2ccccc2O)c1OC
[1]
  cytotoxicity at 10 µM: 72.3%

## COc1ccc(Br)cc1/C=C/C(=O)c1c(O)cccc1OCc1ccccc1
[3]
  cytotoxicity at 10 µM: 61.7%
[1]
  cytotoxicity at 10 µM: 23.4%
[4]
  inhibition at 5 µM: 80%
[5]
  cytotoxicity at 5 µM: 0.6%
[6]
  Activity: Non-toxic
[7]
  Activity: Non-toxic
[8]
  inhibition: Dose-dependent effect
[9]
  inhibition: Dose-dependent effect
[10]
  inhibition: Dose-dependent effect
  IC50: 4.7 µM
[2]
  inhibition at 10 µM: 86.5%
[11]
  inhibition at 10 µM: 99.9%
[12]
  inhibition at 10 µM: 90.5%
[13]
  inhibition: Dose-dependent effect

## COc1ccc(C)cc1/C=C/C(=O)c1ccccc1O
[1]
  cytotoxicity at 10 µM: 46.9%

## COc1ccccc1-c1oc2ccccc2c(=O)c1O
[1]
  inhibition (INH): Not Active
[7]
  Activity: Non-toxic
[10]
  IC50: 30.4 µM
[2]
  inhibition at 10 µM: 21.3%

## COc1ccc(Br)cc1/C=C/C(=O)c1c(O)cccc1OC
[1]
  cytotoxicity at 10 µM: 90.4%

## COc1ccc(I)cc1/C=C/C(=O)c1ccccc1O
[1]
  cytotoxicity at 10 µM: 99.6%
[2]
  inhibition at 10 µM: 99.7%

## COc1ccc(Br)cc1/C=C/C(=O)c1ccc2ccccc2c1O
[1]
  cytotoxicity at 10 µM: 19.9%
[7]
  Activity: 90%
[10]
  IC50: 20 µM

## COc1ccc(Br)cc1/C=C1\Oc2cccc(OC)c2C1=O
[1]
  cytotoxicity at 10 µM: 0.2%
CHO; Cricetulus griseus, CHO, 48 h, read-out: IC50
  IC50: 17.3 µM
[2]
  inhibition at 10 µM: 9.2%

## COc1ccccc1-c1cc(=O)c2ccccc2o1
[1]
  cytotoxicity at 10 µM: 39.5%

## COc1ccc(Br)cc1-c1cc(=O)c2c(O)cccc2o1
[1]
  cytotoxicity at 10 µM: 34.8%

## COc1ccc(I)cc1-c1oc2ccccc2c(=O)c1O
[1]
  cytotoxicity at 10 µM: 15.3%

## COc1cc(Br)cc(-c2oc3ccccc3c(=O)c2O)c1OC
[1]
  inhibition (INH): Not Active
[7]
  Activity: Non-toxic
[10]
  IC50: 30.9 µM
[2]
  inhibition at 10 µM: 25.9%

## COc1ccccc1-c1cc(=O)c2c(O)cccc2o1
[1]
  cytotoxicity at 10 µM: 44.5%
[7]
  Activity: 42%
[10]
  IC50: 4.4 µM
[2]
  inhibition at 10 µM: 83.8%

## CCOc1ccc(Br)cc1/C=C1\Oc2cccc(OCc3ccccc3)c2C1=O
[1]
  cytotoxicity at 10 µM: 8.4%
[2]
  inhibition at 10 µM: 12.6%

## CCOc1ccc(Br)cc1/C=C/C(=O)c1c(O)cccc1OCc1ccccc1
[1]
  inhibition (INH): Not Active
[4]
  inhibition at 5 µM: 72.2%
[5]
  inhibition (INH): Not Active
[14]
  viability at 10 µM: 96.8%
[2]
  inhibition at 10 µM: 60.2%
[11]
  inhibition at 10 µM: 92.3%
[12]
  inhibition at 10 µM: 89.9%

## COc1ccc(Br)cc1-c1cc(=O)c2c(OCc3ccccc3)cccc2o1
[1]
  cytotoxicity at 10 µM: 6.5%
[7]
  Activity: Non-toxic
[10]
  IC50: 42.3 µM
[2]
  inhibition at 10 µM: 16.4%

## CCOc1ccc(Cl)cc1/C=C/C(=O)c1ccccc1O
[1]
  cytotoxicity at 10 µM: 86.4%
[2]
  inhibition at 10 µM: 86.1%

## COc1ccc(Cl)cc1-c1oc2ccccc2c(=O)c1O
[1]
  cytotoxicity at 10 µM: 23.5%

## CCOc1ccc(Cl)cc1/C=C/C(=O)c1c(O)cccc1OCc1ccccc1
[3]
  cytotoxicity at 10 µM: 12.3%
[1]
  cytotoxicity at 10 µM: 8.7%
[4]
  inhibition at 5 µM: 65.8%
[5]
  inhibition (INH): Not Active
[2]
  inhibition at 10 µM: 64.8%
[11]
  inhibition at 10 µM: 95.8%
[12]
  inhibition at 10 µM: 79%

## CCOc1ccc(Br)cc1/C=C/C(=O)c1ccccc1O
[1]
  cytotoxicity at 10 µM: 51.9%

## CCCCCCCCOc1ccc(Br)cc1/C=C/C(=O)c1c(O)cccc1OCc1ccccc1
[2]
  inhibition at 10 µM: < 10%
[12]
  inhibition at 10 µM: 27.9%

## COc1ccccc1/C=C/C(=O)c1ccccc1O
[1]
  cytotoxicity at 10 µM: 16.5%
[2]
  inhibition: inactive

## CCOc1ccc(Cl)cc1-c1oc2ccccc2c(=O)c1O
[3]
  cytotoxicity at 10 µM: 25.8%
[1]
  cytotoxicity at 10 µM: 21.9%
[7]
  Activity: 20%
[10]
  IC50: 12.6 µM
[11]
  inhibition: inactive
[12]
  inhibition at 10 µM: 54.1%

## COc1cc(OC)c(-c2oc3ccccc3c(=O)c2O)cc1Br
[1]
  inhibition (INH): Not Active
[2]
  inhibition at 10 µM: 43.6%

## COc1ccc(C)cc1-c1oc2ccccc2c(=O)c1O
[1]
  cytotoxicity at 10 µM: 4.8%

## COc1ccc(Br)cc1/C=C/C(=O)c1ccccc1O
[1]
  cytotoxicity at 10 µM: 62.6%

## COc1ccccc1/C=C/C(=O)c1c(O)cccc1OCc1ccccc1
CHO; cho
  IC50: ND(toxic)

## COc1ccc(Br)cc1-c1oc2ccccc2c(=O)c1O
[1]
  inhibition (INH): Not Active
[7]
  Activity: Non-toxic
[10]
  IC50: 43.7 µM
[2]
  inhibition at 10 µM: 22.4%

## CCOc1ccc(Br)cc1-c1oc2ccccc2c(=O)c1O
[3]
  cytotoxicity at 10 µM: 23.1%
[1]
  inhibition (INH): Not Active
[4]
  inhibition: inactive
[5]
  cytotoxicity at 5 µM: 16.5%
[7]
  Activity: Non-toxic
[10]
  IC50: 10.4 µM
[2]
  inhibition at 10 µM: 51.7%
[11]
  inhibition at 10 µM: 1.3%
[12]
  inhibition at 10 µM: 54.9%

## COc1ccc(Br)cc1-c1cc(=O)c2ccccc2o1
[1]
  cytotoxicity at 10 µM: 23.6%

## COc1cc(OC)c(/C=C/C(=O)c2ccccc2O)cc1Br
[1]
  cytotoxicity at 10 µM: 1.9%
[2]
  inhibition at 10 µM: 28.6%

## COc1ccc(Br)cc1C1CC(=O)c2ccccc2O1 (centres undefined)
[1]
  inhibition (INH): Not Active
